Source: PubChem
A selection: hits, their analogues and other compounds. The true share with any hit is near 3.5%.
mABHD4 FP = inhibitors of mouse ABHD4; inhibition, % at 8.92 µM; purified mABHD4, FP-Rh probe fluorescence polarization; AID 720543; hit rate 0.54% among 370,000;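 active = inhibition exceeding the mean over every tested compound plus 3 SD, cut at about 30% in these data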
Target sequence (Q8VD66 whole entry, looked up): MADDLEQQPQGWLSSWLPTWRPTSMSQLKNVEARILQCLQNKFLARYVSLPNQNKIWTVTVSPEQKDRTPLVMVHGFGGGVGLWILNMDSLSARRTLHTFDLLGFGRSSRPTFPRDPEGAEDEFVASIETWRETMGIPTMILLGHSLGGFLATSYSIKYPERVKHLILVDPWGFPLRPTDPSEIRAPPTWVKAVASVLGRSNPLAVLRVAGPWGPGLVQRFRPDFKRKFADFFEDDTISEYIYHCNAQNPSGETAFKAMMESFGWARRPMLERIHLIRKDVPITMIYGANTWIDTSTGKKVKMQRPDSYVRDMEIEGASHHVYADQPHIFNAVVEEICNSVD
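system = mouse ABHD4 enzyme, wild type | medium = HEPES pH 7.0, NaCl, Pluronic buffer | also added = FP-Rh probe | incubation = Enzyme–compound pre-incubation 45 min, then probe 60 min, both 25 °C | technique = fluorescence polarization, excitation 525 nm, emission 598 nm, BODIPY TMR filters | controls = S159A mutant high control, sample median low control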
rCAG RNA binder = r(CAG) repeat RNA binding | TO-PRO-1 dye displacement fluorescence | inhibition, % at 3 µM | hit rate 1.3% among 370,000;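 active = inhibition above the plate cutoff, the mean of all test compounds on that plate plus 3 SD, cut at about 35% in these data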;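 also: higher means more dye released from RNA so lower well fluorescence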
PRMT1 inh = inhibitors of human PRMT1; recombinant PRMT1, activity-based probe fluorescence polarization; inhibition, % at 2.79 µM; hit rate 1.3% among 370,000; AID 652257;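 active = inhibition above about 21% made by adding two undisclosed values, limit read from the data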
SIAE inh = human SIAE inhibition, primary screen; SIAE FP-Rh probe binding, fluorescence polarization; Q9HAT2; hit rate 0.69% among 370,000; AID 1053197; inhibition, % at 9.66 µM;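 active = inhibition above a cutoff: mean of compounds within the control limits plus 3 SD of those, cut at about 17% in these data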
TCR CD3 inh = inhibitors of human TCR-CD3 interaction; TAMRA-labeled TCR probe fluorescence, biochemical; inhibition, % at 9.4 µM; hit rate 0.37% among 360,000; in the data active = inhibition above about 19%;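 also: recombinant mutant TCR 2C K166C tagged with TAMRA read by polarization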
HTRA1 inhibitor = HTRA1 (human) protease inhibition; inhibition, % at 5.96 µM; hit rate 0.5% among 340,000; recombinant HTRA1, FP-rhodamine activity-based probe, fluorescence polarization; AID 504803; in the data active = inhibition above about 36%
rCAG binder conf = r(CAG) RNA repeat binding, confirmation | inhibition, % at 3 µM | TO-PRO-1 dye displacement fluorescence | shares compounds with rCAG RNA binder | hit rate 70% among 4,300;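 active = inhibition above a per-plate cutoff, the mean inhibition of sample wells plus 3 SD, cut at about 35% in these data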;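 also: loss of TO-PRO-1 fluorescence as compound displaces dye from 1x1 AA loop RNA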
dCAG dye counter = DNA CAG dye complex inhibition counter-screen. shares compounds with rCAG RNA binder. d(CAG) DNA oligo TO-PRO-1 dye displacement, fluorescence. inhibition, % at 3 µM. hit rate 94% among 4,300. AID 652068;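 active = inhibition above its plate's cutoff, the mean test-well inhibition plus 3 SD, cut at about 4.8% in these data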;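 also: hits displace the dye from DNA and so lower well fluorescence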
Numbers stand for hits.

`C=CCNC(=S)Nc1ccc(C)c(S(=O)(=O)N2CCCCC2)c1` gave mABHD4 FP inactive, rCAG RNA binder inactive, PRMT1 inh inactive, SIAE inh inactive, TCR CD3 inh inactive and HTRA1 inhibitor inactive.
`COC(=O)c1c(NC(=O)/C=C/C(=O)O)sc(C)c1-c1ccc(C(C)C)cc1` gave mABHD4 FP inactive, rCAG RNA binder 51.9, PRMT1 inh inactive, SIAE inh inactive, TCR CD3 inh inactive, HTRA1 inhibitor inactive, rCAG binder conf 51.3 and dCAG dye counter 15.8.
NC(C(=O)O)C1ON=C(Cl)C1O (stereo unspecified) was read as mABHD4 FP inactive, rCAG RNA binder 41, PRMT1 inh inactive, SIAE inh inactive, TCR CD3 inh inactive, HTRA1 inhibitor inactive, rCAG binder conf inactive and dCAG dye counter inactive.
For CN1Cc2nnn(Cc3ccccc3)c2-c2cc(N3CCCC3)ccc2S1(=O)=O the results were mABHD4 FP inactive, rCAG RNA binder inactive, PRMT1 inh inactive and SIAE inh inactive.
`Cc1ccc(Nc2nc(-c3ccccc3)cs2)nc1` gave mABHD4 FP inactive, rCAG RNA binder 47, PRMT1 inh inactive, SIAE inh inactive, TCR CD3 inh inactive, HTRA1 inhibitor inactive, rCAG binder conf inactive and dCAG dye counter inactive.
`CCn1nc(NS(=O)(=O)c2ccc([N+](=O)[O-])cc2)c2cc3cccc(C)c3nc21` gave mABHD4 FP inactive, rCAG RNA binder 85, PRMT1 inh inactive, SIAE inh inactive, TCR CD3 inh inactive, HTRA1 inhibitor inactive, rCAG binder conf 69 and dCAG dye counter 31.
COc1ccc(OC)c(/C=C2\Oc3cc(OCC(=O)N4CCC(C(=O)O)CC4)ccc3C2=O)c1 was read as mABHD4 FP inactive, rCAG RNA binder 37.9, PRMT1 inh inactive, SIAE inh inactive, TCR CD3 inh inactive, HTRA1 inhibitor inactive, rCAG binder conf 41.6 and dCAG dye counter 8.6.
For O=C(Nc1ccccc1)n1ccc2ccc(-c3ccc4cc[nH]c4c3)cc21 the results were mABHD4 FP inactive, rCAG RNA binder inactive, PRMT1 inh inactive and SIAE inh inactive.
`COc1ccccc1-n1c(SCC(=O)O)nc2c(sc(=S)n2-c2ccc(Cl)c(C)c2)c1=O` gave mABHD4 FP inactive, rCAG RNA binder 66, PRMT1 inh inactive, SIAE inh inactive, TCR CD3 inh inactive, HTRA1 inhibitor inactive, rCAG binder conf 60 and dCAG dye counter 24.
Cc1ccc(S(=O)(=O)N2[C@@H](c3ccc(Cl)c(Cl)c3)C(C(=O)O)=C[C@H]2CC2CCCC2)cc1 was read as mABHD4 FP inactive, rCAG RNA binder 87, PRMT1 inh inactive, SIAE inh inactive, TCR CD3 inh inactive, HTRA1 inhibitor inactive, rCAG binder conf 86 and dCAG dye counter 57.
CCOC(=O)C1=C(O)/C(=C/c2ccc(OCC(=O)O)c(OCC)c2)SC1=Nc1ccc(OC)cc1 was read as mABHD4 FP inactive, rCAG RNA binder 56, PRMT1 inh inactive, SIAE inh inactive, TCR CD3 inh inactive, HTRA1 inhibitor inactive, rCAG binder conf 64 and dCAG dye counter 22.
For O[C@@H]1[C@@H](O)[C@H](n2c3ccc(Cl)cc3c3ccc4c5cc(Cl)ccc5[nH]c4c32)OC[C@H]1O the results were mABHD4 FP inactive, rCAG RNA binder 51, PRMT1 inh inactive, SIAE inh inactive, rCAG binder conf 43 and dCAG dye counter 27.
COC(=O)C[C@@H]1CC[C@H]2[C@@H](COc3ccc(NC(=O)NC(C)C)cc3C(=O)N2C)O1 was read as mABHD4 FP inactive, rCAG RNA binder inactive, PRMT1 inh inactive and SIAE inh inactive.
For CCc1cc2c(=O)c(-c3nc4ccccc4n3C)c(C)oc2cc1OC(C)=O the results were mABHD4 FP inactive, rCAG RNA binder inactive, PRMT1 inh inactive, SIAE inh inactive, TCR CD3 inh inactive and HTRA1 inhibitor inactive.
`O=C(OCc1ccccc1)C1CCCN1C(=O)c1cccs1` (stereo unspecified) gave mABHD4 FP inactive, rCAG RNA binder inactive, PRMT1 inh inactive, SIAE inh inactive, TCR CD3 inh inactive and HTRA1 inhibitor inactive.
For CN1C2=N[C@H](c3cccc(C(F)(F)F)c3)CC(=O)N2/C(=C\c2ccccc2)[C@H]1c1ccccc1 the results were mABHD4 FP inactive, PRMT1 inh inactive and SIAE inh inactive.
`COc1cccc(/C=C2\CC3(OC(=O)c4ccco4)CCCN2C3)c1` (stereo unspecified) gave mABHD4 FP inactive, rCAG RNA binder inactive, PRMT1 inh inactive and SIAE inh inactive.
`O=C(CSc1nc2ccccc2n1Cc1ccccc1)NN=Cc1c[nH]c2ccccc12` gave mABHD4 FP inactive, rCAG RNA binder inactive, PRMT1 inh inactive and SIAE inh inactive.
Screening Cc1cccc(Cc2cnc(N3C(=N)SC(c4ccccc4)C3=O)s2)c1 (stereo unspecified) returned mABHD4 FP inactive, rCAG RNA binder 40, PRMT1 inh inactive, SIAE inh inactive, TCR CD3 inh inactive, HTRA1 inhibitor inactive, rCAG binder conf 53 and dCAG dye counter 18.
`CCOc1ccc(Cn2c(O)cc(=O)[nH]c2=O)cc1` gave mABHD4 FP inactive, rCAG RNA binder 47, PRMT1 inh inactive, SIAE inh inactive, TCR CD3 inh inactive, HTRA1 inhibitor inactive, rCAG binder conf inactive and dCAG dye counter inactive.
Screening Cc1ccccc1Cn1cc(CN2[C@@H](CC(C)C)COc3cc(Br)ccc3S2(=O)=O)nn1 returned mABHD4 FP inactive, rCAG RNA binder inactive, PRMT1 inh inactive and SIAE inh inactive.
Screening Cc1ccc(S(=O)(=O)N2CCOCC2)cc1C(=O)Nc1cc(S(=O)(=O)N2CCCCC2)ccc1O returned mABHD4 FP inactive, rCAG RNA binder inactive, PRMT1 inh inactive, SIAE inh inactive, TCR CD3 inh inactive and HTRA1 inhibitor inactive.
`COC(=O)[C@@]12CCCCC3=C1N(CCC3)C(=O)[C@H]2CC(=O)NCCCCc1ccccc1` gave mABHD4 FP inactive, rCAG RNA binder inactive, PRMT1 inh inactive and SIAE inh inactive.
`CC(=O)CC[C@H]1CC[C@]2(CCCN(C(=O)c3ccc4ccccc4n3)C2)O1` gave mABHD4 FP inactive, rCAG RNA binder inactive, PRMT1 inh inactive and SIAE inh inactive.
CCOc1ccc2[nH]c(=O)c(CN(Cc3nnnn3Cc3ccco3)C3CCCCC3)cc2c1 was read as mABHD4 FP inactive, rCAG RNA binder inactive, PRMT1 inh inactive, SIAE inh inactive, TCR CD3 inh inactive and HTRA1 inhibitor inactive.
`O=C(NC1=N[C@@]2(C=C3CCCCC3n3c(=O)n(-c4ccccc4)c(=O)n32)CN1Cc1ccccc1)c1ccccc1` (stereo partly specified) gave mABHD4 FP inactive, rCAG RNA binder 42, PRMT1 inh inactive, SIAE inh inactive, rCAG binder conf 38 and dCAG dye counter 15.
